Screening data: PubChem, several laboratories
Compounds with a hit are over-represented: about 1.4% of the library has one in this group of screens.
Rev-erbA mod = Rev-erb alpha (human) modulation; P20393; Rev-erbα–FITC-DNA binding, fluorescence polarization, 90 min; activity, % at 10 µM; actives 0.79% (n = 370,000); AID 1259318;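 active = activity above about 14%, limit read from the data; passing the limit was not always enough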;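 also: 0% = DMSO wells with 35 nM protein and 100% = DMSO wells with 750 nM protein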
Target sequence (P20393 whole entry, looked up): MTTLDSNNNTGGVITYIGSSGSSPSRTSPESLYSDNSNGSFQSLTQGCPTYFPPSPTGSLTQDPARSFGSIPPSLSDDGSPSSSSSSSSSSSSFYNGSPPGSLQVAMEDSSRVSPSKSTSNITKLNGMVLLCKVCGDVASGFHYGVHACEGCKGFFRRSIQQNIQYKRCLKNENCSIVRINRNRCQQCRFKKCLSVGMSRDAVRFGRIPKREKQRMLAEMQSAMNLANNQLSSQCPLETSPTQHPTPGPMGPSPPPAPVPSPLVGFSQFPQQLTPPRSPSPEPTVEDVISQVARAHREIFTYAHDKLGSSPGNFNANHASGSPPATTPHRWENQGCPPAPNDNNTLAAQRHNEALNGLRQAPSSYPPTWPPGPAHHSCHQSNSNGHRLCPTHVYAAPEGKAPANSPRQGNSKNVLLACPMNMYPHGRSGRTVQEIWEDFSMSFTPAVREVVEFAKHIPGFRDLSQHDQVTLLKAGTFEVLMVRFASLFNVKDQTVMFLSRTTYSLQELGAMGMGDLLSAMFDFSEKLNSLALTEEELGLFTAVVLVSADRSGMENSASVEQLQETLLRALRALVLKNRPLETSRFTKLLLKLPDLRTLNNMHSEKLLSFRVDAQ
PG9 binder = small molecules binding HIV-1 gp120 antibody PG9 | TR-FRET gp120-PG9 antibody binding | inhibition, % at 6.7 µM | actives 0.43% (n = 360,000) | AID 624416; in the data active = inhibition above about 8.5%
NR2E3 ag-1 = NR2E3 (human) agonism. GST-NR2E3/biotin-RetCOR TR-FRET, 1536-well. AID 2300. inhibition of corepressor binding, % at 4.78 µM. actives 0.12% (n = 320,000). Q9Y5X4;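 active = percent inhibition above the cutoff of mean plus 3 SD of all tested compounds, set per screening campaign, cut at about 20% in these data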;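 also: 0% = DMSO wells and 100% = biotin wells as full block of FRET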
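Test system: GST-NR2E3 and biotin-RetCOR proteins | Quantity: 1.35 nM GST-tagged NR2E3 final | Medium: Tris pH 7.5 | Also added: 7 nM biotin-RetCOR | Dosing: Compound at 4.8 µM, single dose | Timing: 5 h at 4 °C | Detection: Time-resolved FRET | Read-out basis: Percent inhibition | Benchmarks: Biotin wells as high control, 0.6% DMSO wells as low control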
NR2E3 ag-2 = activates human NR2E3 receptor. Q9Y5X4. CHO-S Gal4-NCOR/VP16-NR2E3 two-hybrid, luciferase. inhibition of corepressor binding, % at 3.98 µM. actives 0.35% (n = 360,000). AID 602229;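 active = inhibition above the mean of all tested compounds plus 3 SD, cut at about 70% in these data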;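 also: 0% = DMSO with NR2E3 transfected cells and 100% = cells lacking NR2E3 construct; higher means lower luciferase signal from less NR2E3 corepressor binding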
NR2E3 ag confirm = NR2E3 (human) agonism, confirmation; shares compounds with NR2E3 ag-1; cell-free NR2E3 corepressor release, TR-FRET, 5 h; activation (reported as inhibition), % at 3.98 µM; actives 39% (n = 360); in the data active = activation above about 20%
PPARg-NCOR2 ag = PPARg-NCOR2 interaction agonism, NR2E3 counter-screen | shares compounds with NR2E3 ag-1 | TR-FRET PPARg-NCOR2 coregulator interaction, biochemical | inhibition, % at 3.98 µM | actives 45% (n = 360); in the data active = inhibition above about 20%;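 also: 0% = DMSO vehicle and 100% = wells without protein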
* marks the source's active call; other numbers are inactive results; / = no result given; ! = a repeat was not active.

SMILES	Rev-erbA mod	PG9 binder	NR2E3 ag-1	NR2E3 ag-2	NR2E3 ag confirm	PPARg-NCOR2 ag
CS(=O)(=O)N1CCN(c2ccc(Cl)cc2[N+](=O)[O-])CC1	4	-1	42*	6	-1	-6
COc1ccc(/C=N/NC(=O)C(=O)N2CCN(c3ccccc3OC)CC2)cc1	-3	1	30*	-19	-6	-9
Cc1cccc[n+]1C1C(c2ccccc2)C(C#N)=C(C(=C=[N-])C#N)NC1(O)C1CC1 (stereo unspecified)	/	/	43*	-18	5	30*
C=CCN(CC=C)Cc1c(O)ccc2c1oc(=O)c1ccccc12	2	5	34*	-34	14	-4
CCOC(=O)/C(C#N)=C1\Nc2ccccc2N=C1N(CC(C)C)CC(C)C	4	-1	-1	41	/	/
O=C(O)c1nc2nc(Cl)c(Cl)nc2[nH]1	2	0	-3	-49	/	/
CCN(CC)c1ccc2c(-c3ccc(S(=O)(=O)O)cc3S(=O)(=O)[O-])c3ccc(=[N+](CC)CC)cc-3oc2c1	/	/	46*	5	41*	48*
C/C=C\C1=C(C(=O)O)N2C(=O)C(NC(=O)C(N)c3ccc(O)cc3)C2SC1 (stereo unspecified)	1	/	/	/	/	/
C=C1C(=O)C=C2CN(C(=O)c3ccccc3)[C@@](Cc3ccc(F)cc3)(C(=O)OC)[C@@H]12	/	/	0	72*	/	/
Cc1cc(/C=C2/SC(=S)N(c3cccc(C(F)(F)F)c3)C2=O)c(C)n1-c1cccnc1	/	/	-2	88*	/	/
COC(=O)c1cc2ccccn2c2c(C(=O)OC)c(C(=O)OC)cc1-2	2	-19	-11	-24	/	/
COc1ccc(-c2nnc(-c3ccc(N(C)C)cc3)o2)cc1	-2	0	6	-83	/	/
COCCCN1C(=O)C(O)=C(C(=O)c2ccco2)C1c1ccccc1 (stereo unspecified)	-5	5	22*	1	20	17
O=C(O)CSc1nnc(-c2cccs2)n1-c1ccc(Cl)cc1	0	1	0	1	/	/
COC(=O)c1cc(C)nc2c1C(=O)C(=O)C=C2N1CCOCC1	-1	-12	38*	20	43*	57*
Cc1ccc(S(=O)(=O)Nc2ccc(N3CCCCC3)cc2)cc1	-3	-1	3	31	/	/
O=C(C1=C(O)C(=O)N(CCc2ccccc2)C1c1cccnc1)c1ccco1 (stereo unspecified)	2	7	25*	-8	17	23*
CC(C)(C)C(=O)CSc1nc2c(c(-c3cccs3)c1C#N)CCC2	8	4	21*	-28	5	18
O=C(/C=C/c1ccco1)NC(=S)Nc1ccc(C(=O)O)cc1	2	-1	20*	-38	5	8
CCCCn1c(=O)[nH]c(=O)c2c1nc(-c1ccccc1F)n2Cc1ccccc1	4	1	-4	-23	/	/
COc1ccc(-c2cc(-n3c(C(F)(F)F)nc4ccccc43)n(CCC#N)n2)cc1	5	2	2	-1	/	/
CS(=O)(=O)Nc1ccc(-c2n[nH]c(=S)n2-c2ccccc2)cc1	6	7	27*	8	10	9
Cc1cccc(-c2cccc3c4c([nH]c23)[C@@H]2C[C@H](N(C)C(=O)c3ccccc3C)[C@H]([C@H](C)O)CN2CC4)c1	-5	/	/	/	/	/
CCCCCn1c(NC(=O)c2ccco2)c(S(=O)(=O)c2ccc(C)cc2)c2nc3ccccc3nc21	-3	3	20*	-7	9	42*
COC(=O)c1c(NC(=S)Nc2cc(OC)c(Cl)cc2OC)sc2c1CCCCC2	2	3	20*	23	0	0
SMILES	Rev-erbA mod	PG9 binder	NR2E3 ag-1	NR2E3 ag-2	NR2E3 ag confirm	PPARg-NCOR2 ag
CC1(C)Cc2ccccc2-c2nc(NN)[nH]c(=O)c21	3	-1	1	5	/	/
O=c1[nH]c(CN2CCN(c3ncccn3)CC2)nc2c(Br)cc(Br)cc12	9	3	27*	38	14	25*
N#CC1=C(N)SC(N)=C(C#N)C1c1ccoc1	/	/	36*	/	23*	27*
Cc1ccc(-c2nc3n(n2)Cc2ccccc2-3)cc1	-1	1	3	-110	/	/
CCCCn1c(NS(=O)(=O)c2ccccc2)c(S(=O)(=O)c2ccc(C)cc2)c2nc3ccccc3nc21	-4	1	19	3	/	/
CCOC(=O)N1CCC(NC(=O)CCC(=O)N2CCOc3ccccc32)CC1	-8	15*	2	-1	/	/
CC(C)CC(=O)N[C@H](C(=O)NC(C(=O)NC(CC(C)C)[C@@H](O)CC(=O)N[C@@H](C)C(=O)N[C@@H](CC(C)C)[C@@H](O)CC(=O)O)C(C)C)C(C)C (stereo partly specified)	-2	/	/	/	/	/
CC(C)(C)OC(=O)NCc1ccc(CNC(=O)c2nc[nH]c2C(=O)NCc2ccc(CNC(=O)OC(C)(C)C)cc2)cc1	0	0	/	3	/	/
CCCCn1cnc2c(=O)[nH]ccc21	-2	/	/	/	/	/
Cc1cccc(-c2nc(=S)c3c(n2Cc2ccco2)CCCC3)c1	2	2	28*	10	4	8
O=C(NCCCN1CCCC1=O)c1cc2nc(-c3ccco3)cc(C(F)(F)F)n2n1	5	-1	22*	-5	-10	-5
COc1ccc(OC)c(NC2c3ccccc3C(=O)N2c2cccnc2)c1 (stereo unspecified)	0	8.9*	0	-24	/	/
CCCC1=NN2C(=N)/C(=C\c3ccc(SCc4ccco4)o3)C(=O)N=C2S1	/	/	20*	-5	4	61*
C[C@H]1[C@H](NC(=O)c2ccc(Cl)c(C(F)(F)F)c2)CC[C@@]23CCCN2C(=O)CCC[C@@H]13	3	/	/	/	/	/
Cc1ccc(C(=O)C2CCN(CC(=O)N(C)C3CCCCC3)CC2)cc1	-5	/	/	/	/	/
COC(=O)[C@]12C[C@H](CC(=O)N3CCCC3)C(=O)N(CCC3=CCCCC3)C1=C[C@H](C1CCCC1)O[C@@H]2C	-3	/	/	/	/	/
